Experimental data collected from several papers.
Lines come from different studies, so protocols differ.
TEK: Angiopoietin-1 receptor (TEK, Homo sapiens, UniProt Q02763)
TEK R849W: Angiopoietin-1 receptor (TEK, Homo sapiens, UniProt Q02763, R849W)

The remaining activity of Cc1cnc(NC2CCOCC2)nc1-n1cnc(C(=O)NC(CN)c2cc(F)cc(Cl)c2)c1 (centres unmarked) is reported as 105% (Angiopoietin-1 receptor (TEK, Homo sapiens, UniProt Q02763, Y897S); enzyme activity, inhibitor, radiometric; 1 µM).
With Cc1c[nH]c2nccc(Oc3c(F)cc(Nc4cc(Cl)nc(N)n4)cc3F)c12 the remaining binding was 95% (TEK; cell-free assay, competition with immobilised ligand; 0.1 µM).
With CCCOc1ccc(OC)c(F)c1C(=O)c1ccc(C(=O)N[C@@H]2CNC[C@H]2NC(=O)c2ccc3[nH]ncc3c2)cc1 the remaining activity was 49% (TEK; enzyme activity, inhibitor; 10 µM).
CCN(CC)CCNC(=O)c1c(C)[nH]c(/C=C2\C(=O)Nc3ccc(F)cc32)c1C has an inhibition of 74% (TEK; enzyme activity, inhibitor; 10 µM).
The remaining binding of C[C@H](c1ccc(F)cc1)N(Cc1cccc(C(=O)O)c1)C(=O)c1cnc2ccccc2c1 is reported as 98% (TEK; cell-free assay, competition with immobilised ligand; 1 µM).
With N#CCCc1ccc2c(c1)-c1[nH]c3ccc([N+](=O)[O-])cc3c1CC(=O)N2 the remaining signal was 97.6% (TEK; cell-free assay; 0.5 µM).
With CN(C)c1ncnc(-c2ccc3nc(Nc4cc(CN5CCN(C(=O)CC(F)(F)F)CC5)ccn4)[nH]c3c2)c1Cl the remaining binding was 87% (TEK; cell-free assay, competition with immobilised ligand; 1 µM).
CCN(CC)c1ccc(C2=NNC(=O)CC2C)cc1[N+](=O)[O-] (centres unmarked) has a remaining activity of 24% (TEK; enzyme activity, inhibitor; 10 µM).
The remaining signal of Cc1ccc(Nc2nccc(N(C)c3ccc4c(C)n(C)nc4c3)n2)cc1S(N)(=O)=O is reported as 69.3% (TEK; cell-free assay; 0.5 µM).
Cc1ccc(C(=O)Nc2ccc(CN3CCN(C)CC3)c(C(F)(F)F)c2)cc1C#Cc1cnc2cccnn12 has a remaining signal of 5.2% (TEK; cell-free assay; 23.5 nM).
With COc1cc(Nc2cnc(C#N)c(O[C@H](C)CN(C)C)n2)ncc1-c1cnn(C)c1 the remaining activity was 90% (TEK; enzyme activity, inhibitor, radiometric; 10 µM).
For COc1cc2ncnc(Nc3ccc(Oc4ccccc4)c(C)c3C)c2cc1OC, the inhibition was 6% (TEK; enzyme activity, inhibitor; 1 µM).
The remaining binding of CCc1ccccc1C(=O)Nc1n[nH]c2c(C)c(F)c(C3C(C#N)=C(C)N(C)C(C)=C3C#N)cc12 is reported as 91% (TEK; cell-free assay, competition with immobilised ligand; 1 µM).
With COc1cc2nccc(Oc3ccc(NC(=O)c4c5n(n(-c6ccc(F)cc6)c4=O)CCCC5)cc3)c2cc1OC the inhibition was 26% (TEK; enzyme activity, inhibitor; 0.1 µM).
Cc1ccc(NC(=O)c2ccc(C)c(C(F)(F)F)c2)cc1C#Cc1nn(C2CCC(O)CC2)c2ncnc(N)c12 (centres unmarked) has a remaining signal of 0% (TEK R849W; cell-free assay; 10 µM).
With Nc1ncnc2occ(-c3ccc(NC(=O)Nc4cc(C(F)(F)F)ccc4F)cc3)c12 the remaining signal was 0% (TEK; cell-free assay; 20 µM).
CCCCN(CCCC)C(=O)CN1C[C@@H](c2cc(OC)c3c(c2)OCO3)[C@H](C(=O)O)[C@H]1CC(C)(C)CCC gave a remaining binding of 100% (TEK; cell-free assay, competition with immobilised ligand; 1 µM).
For Cc1cc(NC(=O)c2cccc3cc(-c4cccc5[nH]nc(N)c45)ccc23)ccc1F, the activity vs control was 93% (TEK R849W; enzyme activity, inhibitor; 0.1 µM).
The remaining activity of CC(C)(C)c1nc(-c2cccc(NS(=O)(=O)c3c(F)cccc3F)c2F)c(-c2ccnc(N)n2)s1 is reported as 58% (TEK; enzyme activity, inhibitor, radiometric; 1 µM).
The remaining binding of O=C(Nc1cnc(Oc2ccc(F)cc2)nc1)N1CCc2ncccc2[C@@H]1c1ccc(F)cc1 is reported as 93% (TEK; cell-free assay, competition with immobilised ligand; 1 µM).
O=C1NC(=O)c2cc(Nc3ccc(F)cc3)c(Nc3ccc(F)cc3)cc21 gave a remaining signal of 97.6% (TEK; cell-free assay; 0.5 µM).
With O=C(CSc1nc2nccnc2c(=O)n1CCc1ccccc1)Nc1nccs1 the inhibition was 6% (TEK; enzyme activity, inhibitor; 10 µM).
CNC(=O)c1cc2c(Oc3ccc(NC(=O)C4(C(=O)Nc5ccc(F)cc5)CC4)cc3)ccnc2cc1OC has an inhibition of 99% (TEK; enzyme activity, inhibitor, radiometric; 1 µM).
CNCc1ccc(-c2cc(-c3nc(-c4ccc(S(=O)(=O)C(C)C)cc4)cnc3N)on2)cc1 has an inhibition of 0% (TEK; enzyme activity, inhibitor; 0.4 µM).
With Cc1ccc(C(=O)NCc2ccsc2)cc1C#Cc1cn(C(C)C)c2ncnc(N)c12 the activity vs control was 6% (TEK; enzyme activity, inhibitor; 1 µM).
With CNCc1ccccc1-c1csc([C@@H](C)Nc2nc(C)nc3cc(OC)c(OC)cc23)c1 the remaining binding was 87% (TEK; cell-free assay, competition with immobilised ligand; 1 µM).
Cc1[nH]c(/C=C2\C(=O)Nc3ccc(F)cc32)c(C)c1C(=O)N[C@H]1CCN(C(=O)N(C)C)C1 gave a remaining activity of 87% (TEK; enzyme activity, inhibitor; 1 µM).
With Cn1cc(Cl)c2c(Oc3c(F)cc(Nc4cc(Cl)nc(N)n4)cc3F)ccnc21 the remaining binding was 100% (TEK; cell-free assay, competition with immobilised ligand; 0.1 µM).
Cc1sc(C(=O)NC2COC2)cc1-n1cc(NC(=O)Nc2c(F)cccc2Cl)cn1 has a remaining activity of 86.6% (TEK; enzyme activity, inhibitor; 10 µM).
